The source of these data is PMC5224883 (Chemistry (Weinheim an der Bergstrasse, Germany), 2016).

The target of one series is CXCR4 (Homo sapiens, UniProt P61073). In words: Chemokine-induced calcium signalling assay. Particulars: read-out: Ca^2+ flux IC50 CXCR4; CXCR4-positive U87 cell line, CXCL12 (SDF-1) induced Ca^2+ signalling, triplicate average. The series is classed as cell-based.
Series [1] can be described thus: Cyclic voltammetry of copper acetate complexes. Format: physicochemical. Particulars: 1 mM in acetonitrile, 0.1 M TBAPF6, 200 mV/s, vs SHE. Put shortly:
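Working electrode was a Pt button, with a Pt-wire counter electrode and an Ag-wire pseudo-reference electrode. Tests were run under N2. Potentials were referenced to SHE using ferrocene as an internal standard (+0.400 V versus SHE). Samples were Cu2+ acetate complexes.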

Chain of CXCR4 (P61073 whole entry): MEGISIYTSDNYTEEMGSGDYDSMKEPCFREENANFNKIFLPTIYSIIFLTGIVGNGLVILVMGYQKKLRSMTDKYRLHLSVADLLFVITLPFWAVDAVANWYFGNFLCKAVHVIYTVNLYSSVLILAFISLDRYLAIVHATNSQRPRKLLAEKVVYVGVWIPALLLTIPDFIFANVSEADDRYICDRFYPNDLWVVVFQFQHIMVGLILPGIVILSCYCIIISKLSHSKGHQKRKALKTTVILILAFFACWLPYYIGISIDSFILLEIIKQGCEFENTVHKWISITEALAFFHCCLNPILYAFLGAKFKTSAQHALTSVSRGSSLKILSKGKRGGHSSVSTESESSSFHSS

`CC(=O)[O-].[Cu+2].c1ccc(CN2CCCN3CCN(CCCN(Cc4ccccc4)CC3)CC2)cc1` [[Cu5(OAc)]^+]: the IC50 on CXCR4 amounted to 156 nM. In series [1], the “Eox (Cu^2+/3+)” value is listed as “+1.516 V” and the “Ered (Cu^2+/+)” value was −0.641 V. Moreover, the “Eox (^Cu+/2+)” value in series [1] (return oxidation) is −0.156 V.

The term IC50 denotes the concentration that gives 50% inhibition.
